Experiment [1] concerns the target Estrogen receptor (Bos taurus) (UniProt Q9XSB5+P49884). The experiment in a line: Relative binding affinity to calf uterine estrogen receptor. It is filed as protein assay. A digest of the protocol: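 Calf uterine cytosol (105000g supernatant, 3 mg/mL protein in the assay) in Tris/EDTA/NaN3 buffer pH 7.5, with 5 nM 17β-[3H]estradiol and competitor at 10^-9–10^-5 M. Incubated 18 h at 4 °C; bound and free ligand separated with dextran-coated charcoal. Nonspecific binding defined with 5 μM estradiol. RBA = ratio of molar concentrations of estradiol and compound giving 50% displacement × 100.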

Experiment [2] has as its target T1, Estrogen receptor (Mus musculus) (UniProt O08537+P19785). The experiment in a line: Anti-uterotrophic effect in mice at 125 ug. The experiment is classed as functional. Summed up: (§1)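 Immature female NMRI mice (20 days old), groups of 6-10, injected sc in olive oil (100 μL/animal) on three consecutive days with test compound plus 0.4 μg estrone per animal and day. Killed 24 h after last injection; uteri fixed in Bouin solution, dried at 100 °C for 24 h. Relative uterine weight = uterine dry weight (mg)/body weight (g) × 100; mean of six animals ± SD.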

In experiment [3] the target is T1, Estrogen receptor (Mus musculus). Put plainly: Anti-uterotrophic effect in mice at 5 ug. It is filed as functional. Summed up: as §1
Experiment [4] shares this target. Put plainly: Uterotrophic effect in mice at 1 ug. The experiment is classed as functional, tissue-based. The note with it: Uterus. A digest of the protocol:
(§2)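 Immature NMRI female mice, 20 days old, groups of 6-10, received test compound in olive oil (100 μL/animal) sc on three consecutive days; vehicle controls were included. At 24 h after the last dose, uteri were fixed in Bouin solution and dried at 100 °C for 24 h. Read-out was uterine dry weight (mg)/body weight (g) × 100, mean of six animals ± SD.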

Experiment [5] shares this target. The experiment in a line: Uterotrophic effect in mice at 125 ug. Conditions: Uterus. The experiment is classed as functional, tissue-based. Summed up: as §2
Experiment [6] shares this target. Put plainly: Uterotrophic effect in mice at 5 ug. The experiment is classed as functional, tissue-based. Conditions: Uterus. A digest of the protocol:
as §2

Experiment [7] shares this target. Put plainly: Percent inhibition of uterotrophic effect in mice at 125 ug dose. The experiment is classed as functional. Summed up: (§3)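 Mice were immature female NMRI (20 days old) given sc injections in olive oil on three consecutive days, each containing 0.4 μg estrone plus test compound. Uteri were weighed dry 24 h after the last injection. Antagonism (%) = 100 − [(W_S,T − W_V)/(W_S − W_V) × 100], with relative uterine weights from estrone+compound, estrone alone and vehicle controls. Significance was tested by Mann-Whitney U test.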

Experiment [8] shares this target. The experiment in a line: Percent inhibition of uterotrophic effect in mice at 5 ug dose. It is filed as functional. A digest of the protocol:
as §3

For experiment [9] the target is unchanged. Put plainly: Uterotrophic effect in mice at 25 ug. It is filed as functional, tissue-based. The note with it: Uterus. A digest of the protocol:
as §2

Experiment [10] has the same target. Put plainly: Anti-uterotrophic effect in mice at 25 ug. The experiment is classed as functional. A digest of the protocol: as §1
The target is the same in experiment [11]. Put plainly: Percent inhibition of uterotrophic effect in mice at 25 ug dose. It is filed as functional. A digest of the protocol: as §3
Experiment [12] shares this target. The experiment in a line: Anti-uterotrophic effect in mice at 1 ug. It is filed as functional. Summed up:
as §1

The target is the same in experiment [13]. Put plainly: Percent inhibition of uterotrophic effect in mice at 1 ug dose. The experiment is classed as functional. A digest of the protocol:
as §3

T1 sequence (O08537 whole entry, looked up): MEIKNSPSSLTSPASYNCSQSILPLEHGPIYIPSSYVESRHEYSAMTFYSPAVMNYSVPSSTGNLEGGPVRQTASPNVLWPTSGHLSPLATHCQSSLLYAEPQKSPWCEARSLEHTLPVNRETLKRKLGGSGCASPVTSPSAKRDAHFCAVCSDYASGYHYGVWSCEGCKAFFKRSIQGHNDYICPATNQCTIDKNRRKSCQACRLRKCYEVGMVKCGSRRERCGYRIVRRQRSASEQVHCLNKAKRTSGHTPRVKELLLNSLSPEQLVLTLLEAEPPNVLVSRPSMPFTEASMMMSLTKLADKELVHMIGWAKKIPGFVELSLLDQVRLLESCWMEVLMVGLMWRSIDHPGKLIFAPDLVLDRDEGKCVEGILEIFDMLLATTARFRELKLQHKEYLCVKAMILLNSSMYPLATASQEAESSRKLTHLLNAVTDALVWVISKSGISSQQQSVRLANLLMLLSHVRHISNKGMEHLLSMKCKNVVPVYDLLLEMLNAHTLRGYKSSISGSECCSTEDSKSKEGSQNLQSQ
T1 sequence (P19785 whole entry, looked up): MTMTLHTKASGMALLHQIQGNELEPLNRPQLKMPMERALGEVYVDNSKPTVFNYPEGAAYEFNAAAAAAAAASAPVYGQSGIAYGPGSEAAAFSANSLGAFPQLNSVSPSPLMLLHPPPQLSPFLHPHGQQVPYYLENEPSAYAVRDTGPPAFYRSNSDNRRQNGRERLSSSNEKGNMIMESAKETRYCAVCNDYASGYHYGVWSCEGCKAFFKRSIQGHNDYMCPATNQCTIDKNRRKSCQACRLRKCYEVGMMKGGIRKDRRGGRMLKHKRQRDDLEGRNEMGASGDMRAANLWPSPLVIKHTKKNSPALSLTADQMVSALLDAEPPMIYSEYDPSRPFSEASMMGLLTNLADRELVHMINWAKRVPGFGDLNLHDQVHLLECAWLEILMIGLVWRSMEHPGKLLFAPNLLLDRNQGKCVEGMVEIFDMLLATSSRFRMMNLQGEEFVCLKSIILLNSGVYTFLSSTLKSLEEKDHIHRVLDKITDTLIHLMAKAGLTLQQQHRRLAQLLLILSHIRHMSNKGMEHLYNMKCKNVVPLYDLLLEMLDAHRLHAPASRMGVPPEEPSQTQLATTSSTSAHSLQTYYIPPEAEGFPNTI

Usually inhibition stands for the drop in the measured response relative to a control, in per cent. In [1], `CNCCCCCCC1C(c2ccc(O)cc2)=C(C)c2cc(O)ccc21` (stereo unspecified) displayed a relative binding affinity (RBA) of 27. The Relative uterine weight in experiment [2] was 33.7; in [3], 38.1; in [4], 14.4; in experiment [5] it was 34; in [6], 22.8. For the same compound, the results for the inhibition in experiment [7] and in experiment [8] were 59% and 49%, respectively.

As to `CC1=C(c2ccc(O)cc2)C(CCCCCCN2CCCCC2)c2ccc(O)cc21` (stereo unspecified), the relative binding affinity (RBA) in experiment [1] came out at 23. The Relative uterine weight turned out to be 22.3 in experiment [2]; 28.9 in [3]; 24.7 in experiment [5]; 21.4 in [9]; 19.7 in [6]. The inhibition in experiment [7] stood at 98%; in experiment [8], 71%.

For the compound `CC1=C(c2ccc(O)cc2)C(CCCCCCCCN2CCCC2)c2ccc(O)cc21` (stereo unspecified), the relative binding affinity (RBA) in experiment [1] was found to be 7.6.

For the compound `CC1=C(c2ccc(O)cc2)C(CCCCCCCN)c2ccc(O)cc21` (stereo unspecified), the relative binding affinity (RBA) in experiment [1] came to 11.

With `Oc1ccc(C2=Cc3cc(O)ccc3C2CCCCCCN2CCCC2)cc1` (stereo unspecified), the relative binding affinity (RBA) in [1] was found to be 2.3.

As for `CC1=C(c2ccc(O)cc2)C(CCCCCCNCc2ccccc2)c2ccc(O)cc21` (stereo unspecified), the relative binding affinity (RBA) in experiment [1] amounted to 15. Moreover, the Relative uterine weight in [2] is 40.8; in experiment [10], 44.6; in experiment [3] it was 53.2; in [5], 34; in experiment [9], 23.6; in [6] it was 17.8. Also, the figures for the inhibition in [7], in experiment [11] and in experiment [8] were 51%, 43% and 25%, respectively.

`Oc1ccc(C2=Cc3cc(O)ccc3C2CCCCCCN2CCCCC2)cc1` (stereo unspecified) came in with a relative binding affinity (RBA) in [1] of 1.3.

Regarding `CC1=C(c2ccc(O)cc2)C(CCCCCCN2CCOCC2)c2ccc(O)cc21` (stereo unspecified), the relative binding affinity (RBA) in [1] stood at 10. In addition, the Relative uterine weight turned out to be 18 in [2]; 47.7 in experiment [10]; 51.2 in [3]; 17.4 in experiment [5]; 21.8 in [9]; 19.5 in experiment [6]. Also, the inhibition in experiment [7] is 102%; in experiment [11], 18%; in experiment [8], 8%.

In the case of `CC1=C(c2ccc(O)cc2)C(CCCCN2CCCC2)c2ccc(O)cc21` (stereo unspecified), the relative binding affinity (RBA) in [1] came to 3.6. The Relative uterine weight in experiment [12] was determined as 43.7; in experiment [2], 25.5; in experiment [10], 16.2; in [3], 47.6; in experiment [4], 7.6; in experiment [5], 6.4. The Relative uterine weight turned out to be 6.4 in [9] and 8 in experiment [6]. For the same compound, the figures for the inhibition in experiment [13], in [7] and in experiment [11] were 5%, 53% and 78%, respectively.

As to `CCN(CC)CCCCCCC1C(c2ccc(O)cc2)=C(C)c2cc(O)ccc21` (stereo unspecified), the relative binding affinity (RBA) in [1] worked out at 14. In addition, the Relative uterine weight came out at 30.9 in experiment [2]; 52.5 in [10]; 46 in experiment [3]; 22.4 in experiment [5]; 18.2 in experiment [9]; 16.1 in experiment [6]. For the same compound, the inhibition in experiment [7] worked out at 61%; in experiment [8], 23%.

In the case of `CC1=C(c2ccc(O)cc2)C(CCCCCCN(C)C)c2ccc(O)cc21` (stereo unspecified), the relative binding affinity (RBA) in [1] was 12.

`CC1=C(c2ccc(O)cc2)C(CCCCCCN)c2ccc(O)cc21` (stereo unspecified) came in with a relative binding affinity (RBA) in experiment [1] of 25. Besides, the Relative uterine weight in experiment [12] turned out to be 65.9; in [2], 16.2; in experiment [10] it was 15; in experiment [3], 30.1; in experiment [4], 10.9; in experiment [5], 16.9. Also, the Relative uterine weight in experiment [9] worked out at 12.4; in experiment [6], 11.9. Also, the figures for the inhibition in experiment [7], in experiment [11] and in experiment [8] were 99%, 102% and 68%, respectively.

Regarding `CC1=C(c2ccc(O)cc2)C(CCCCCCN2CCCC2)c2ccc(O)cc21` (stereo unspecified), the Relative uterine weight in [12] was 45.8; in experiment [2], 8.9; in experiment [10], 14.4; in [3], 15.4; in experiment [4], 12.5; in experiment [5], 14.1. For the same compound, the figures for the Relative uterine weight in experiment [9] and in experiment [6] were 13.9 and 9, respectively. In addition, the inhibition in experiment [13] turned out to be 20%; in experiment [7], 117%; in experiment [11], 103%; in experiment [8], 100%.

Source of the values: ChEMBL document CHEMBL1125054, “1-(aminoalkyl)-2-phenylindoles as novel pure estrogen antagonists” (J Med Chem, 1990).
